Measurements: ChEMBL document CHEMBL1126762, “Synthesis and anaerobic activity of novel 1-carba-1-dethiacephalosporins” (J Med Chem, 1993)
Converted amounts (≈) assume the structure as drawn.

tested on: Eikenella corrodens; assay: Antibacterial activity against anaerobic Bacteroides corrodens 1874; assay type: functional; details: not given
How it was run: (§1)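 MIC by agar dilution following the NCCLS M11-A2 (2nd ed.) procedure for antimicrobial testing of anaerobic bacteria.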

SMILES | MIC [µg/mL]
CO/N=C(\C(=O)N[C@@H]1C(=O)N2C(C(=O)O)=C(Sc3ncc([N+](=O)[O-])s3)CC[C@H]12)c1csc(N)n1 | 8 (≈ 15.2 µM)

tested on: Phocaeicola vulgatus; assay: Antibacterial activity against anaerobic Bacteroides vulgatus 1211; assay type: functional; details: not given; how it was run: as §1

SMILES | MIC [µg/mL]
CO/N=C(\C(=O)N[C@@H]1C(=O)N2C(C(=O)O)=C(Sc3ncc([N+](=O)[O-])s3)CC[C@H]12)c1csc(N)n1 | 2 (≈ 3.81 µM)

tested on: Bacteroides thetaiotaomicron; assay: Antibacterial activity against anaerobic Bacteroides thetaiotaomicron 1438; assay type: functional; details: not given; how it was run: as §1

SMILES | MIC [µg/mL]
CO/N=C(\C(=O)N[C@@H]1C(=O)N2C(C(=O)O)=C(Sc3ncc([N+](=O)[O-])s3)CC[C@H]12)c1csc(N)n1 | ≤ 0.5

tested on: Prevotella melaninogenica; assay: Antibacterial activity against anaerobic Bacteroides melaninogenicus 1856/28; assay type: functional; details: not given; how it was run: as §1

SMILES | MIC [µg/mL]
CO/N=C(\C(=O)N[C@@H]1C(=O)N2C(C(=O)O)=C(Sc3ncc([N+](=O)[O-])s3)CC[C@H]12)c1csc(N)n1 | 4 (≈ 7.61 µM)

tested on: Prevotella melaninogenica; assay: Antibacterial activity against anaerobic Bacteroides melaninogenicus 2736; assay type: functional; details: not given; how it was run: as §1

SMILES | MIC [µg/mL]
CO/N=C(\C(=O)N[C@@H]1C(=O)N2C(C(=O)O)=C(Sc3ncc([N+](=O)[O-])s3)CC[C@H]12)c1csc(N)n1 | 4 (≈ 7.61 µM)

tested on: Bacteroides fragilis; assay: Antibacterial activity against anaerobic Bacteroides fragilis 111; assay type: functional; details: not given; how it was run: as §1

SMILES | MIC [µg/mL]
CO/N=C(\C(=O)N[C@@H]1C(=O)N2C(C(=O)O)=C(Sc3ncc([N+](=O)[O-])s3)CC[C@H]12)c1csc(N)n1 | 8 (≈ 15.2 µM)

tested on: Bacteroides fragilis; assay: Antibacterial activity against anaerobic Bacteroides fragilis 1877; assay type: functional; details: not given; how it was run: as §1

SMILES | MIC [µg/mL]
CO/N=C(\C(=O)N[C@@H]1C(=O)N2C(C(=O)O)=C(Sc3ncc([N+](=O)[O-])s3)CC[C@H]12)c1csc(N)n1 | 2 (≈ 3.81 µM)

tested on: Bacteroides fragilis; assay: Antibacterial activity against anaerobic Bacteroides fragilis 1936B; assay type: functional; details: not given; how it was run: as §1

SMILES | MIC [µg/mL]
CO/N=C(\C(=O)N[C@@H]1C(=O)N2C(C(=O)O)=C(Sc3ncc([N+](=O)[O-])s3)CC[C@H]12)c1csc(N)n1 | 4 (≈ 7.61 µM)

tested on: Clostridioides difficile; assay: Antibacterial activity against anaerobic Clostridium difficile 2994 strain; assay type: functional; details: not given; how it was run: as §1

SMILES | MIC [µg/mL]
CO/N=C(\C(=O)N[C@@H]1C(=O)N2C(C(=O)O)=C(Sc3ncc([N+](=O)[O-])s3)CC[C@H]12)c1csc(N)n1 | 2 (≈ 3.81 µM)

tested on: Clostridium perfringens; assay: Antibacterial activity against anaerobic Clostridium perfringens 81; assay type: functional; details: not given
How it was run: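 Agar dilution MIC following NCCLS document M11-A2 (Vol. 10, no. 15), the method for antimicrobial testing of anaerobic bacteria; value reported as minimum inhibitory concentration.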

SMILES | MIC [µg/mL]
CO/N=C(\C(=O)N[C@@H]1C(=O)N2C(C(=O)O)=C(Sc3ncc([N+](=O)[O-])s3)CC[C@H]12)c1csc(N)n1 | 2 (≈ 3.81 µM)

tested on: Clostridium septicum; assay: Antibacterial activity against anaerobic Clostridium septicum 1128; assay type: functional; details: not given; how it was run: as §1

SMILES | MIC [µg/mL]
CO/N=C(\C(=O)N[C@@H]1C(=O)N2C(C(=O)O)=C(Sc3ncc([N+](=O)[O-])s3)CC[C@H]12)c1csc(N)n1 | ≤ 0.5

tested on: Escherichia coli; assay: Antibacterial activity against aerobic Escherichia coli EC14; assay type: functional; details: not given
How it was run: (§2)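 MIC by agar dilution following the NCCLS M7-A2 (2nd ed.) procedure for bacteria that grow aerobically.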

SMILES | MIC [µg/mL]
CO/N=C(\C(=O)N[C@@H]1C(=O)N2C(C(=O)O)=C(Sc3ncc([N+](=O)[O-])s3)CC[C@H]12)c1csc(N)n1 | 0.5 (≈ 0.951 µM)

tested on: not listed separately; assay: Antibacterial activity against anaerobic Eubacterium aerofaciens 1235; assay type: functional; details: Collinsella aerofaciens; how it was run: as §1

SMILES | MIC [µg/mL]
CO/N=C(\C(=O)N[C@@H]1C(=O)N2C(C(=O)O)=C(Sc3ncc([N+](=O)[O-])s3)CC[C@H]12)c1csc(N)n1 | 8 (≈ 15.2 µM)

tested on: Klebsiella aerogenes; assay: Antibacterial activity against aerobic Enterobacter aerogenes C32; assay type: functional; details: not given; how it was run: as §2

SMILES | MIC [µg/mL]
CO/N=C(\C(=O)N[C@@H]1C(=O)N2C(C(=O)O)=C(Sc3ncc([N+](=O)[O-])s3)CC[C@H]12)c1csc(N)n1 | 2 (≈ 3.81 µM)

tested on: not listed separately; assay: Antibacterial activity against anaerobic Fusobacterium symbiosum 1470; assay type: functional, fusobacterium symbosium; details: not given; how it was run: as §1

SMILES | MIC [µg/mL]
CO/N=C(\C(=O)N[C@@H]1C(=O)N2C(C(=O)O)=C(Sc3ncc([N+](=O)[O-])s3)CC[C@H]12)c1csc(N)n1 | 1 (≈ 1.9 µM)

tested on: Fusobacterium necrophorum; assay: Antibacterial activity against anaerobic Fusobacterium necrophorum 6054A; assay type: functional; details: not given; how it was run: as §1

SMILES | MIC [µg/mL]
CO/N=C(\C(=O)N[C@@H]1C(=O)N2C(C(=O)O)=C(Sc3ncc([N+](=O)[O-])s3)CC[C@H]12)c1csc(N)n1 | ≤ 0.5

tested on: Haemophilus influenzae; assay: Antibacterial activity against aerobic Haemophilus influenzae RES 76; assay type: functional; details: not given; how it was run: as §2

SMILES | MIC [µg/mL]
CO/N=C(\C(=O)N[C@@H]1C(=O)N2C(C(=O)O)=C(Sc3ncc([N+](=O)[O-])s3)CC[C@H]12)c1csc(N)n1 | 0.06 (≈ 0.114 µM)

tested on: Klebsiella pneumoniae; assay: Antibacterial activity against aerobic Klebsiella pneumoniae X26; assay type: functional; details: not given; how it was run: as §2

SMILES | MIC [µg/mL]
CO/N=C(\C(=O)N[C@@H]1C(=O)N2C(C(=O)O)=C(Sc3ncc([N+](=O)[O-])s3)CC[C@H]12)c1csc(N)n1 | 0.125 (≈ 0.238 µM)

tested on: Peptostreptococcus anaerobius; assay: Antibacterial activity against anaerobic Peptostreptococcus anaerobius 1451; assay type: functional; details: not given; how it was run: as §1

SMILES | MIC [µg/mL]
CO/N=C(\C(=O)N[C@@H]1C(=O)N2C(C(=O)O)=C(Sc3ncc([N+](=O)[O-])s3)CC[C@H]12)c1csc(N)n1 | ≤ 0.5

tested on: not listed separately; assay: Antibacterial activity against anaerobic Peptostreptococcus intermedius 1264; assay type: functional; details: not given; how it was run: as §1

SMILES | MIC [µg/mL]
CO/N=C(\C(=O)N[C@@H]1C(=O)N2C(C(=O)O)=C(Sc3ncc([N+](=O)[O-])s3)CC[C@H]12)c1csc(N)n1 | ≤ 0.5

tested on: Pseudomonas aeruginosa; assay: Antibacterial activity against aerobic Pseudomonas aeruginosa X239 strain; assay type: functional; details: not given; how it was run: as §2

SMILES | MIC [µg/mL]
CO/N=C(\C(=O)N[C@@H]1C(=O)N2C(C(=O)O)=C(Sc3ncc([N+](=O)[O-])s3)CC[C@H]12)c1csc(N)n1 | > 128

tested on: not listed separately; assay: Antibacterial activity against anaerobic Peptococcus asaccharolyticus 1302; assay type: functional; details: Peptoniphilus asaccharolyticus; how it was run: as §1

SMILES | MIC [µg/mL]
CO/N=C(\C(=O)N[C@@H]1C(=O)N2C(C(=O)O)=C(Sc3ncc([N+](=O)[O-])s3)CC[C@H]12)c1csc(N)n1 | ≤ 0.5

tested on: Anaerococcus prevotii; assay: Antibacterial activity against anaerobic Peptococcus prevoti 1281; assay type: functional; details: not given; how it was run: as §1

SMILES | MIC [µg/mL]
CO/N=C(\C(=O)N[C@@H]1C(=O)N2C(C(=O)O)=C(Sc3ncc([N+](=O)[O-])s3)CC[C@H]12)c1csc(N)n1 | ≤ 0.5

tested on: Cutibacterium acnes; assay: Antibacterial activity against anaerobic Propionibacterium acnes 79; assay type: functional; details: not given; how it was run: as §1

SMILES | MIC [µg/mL]
CO/N=C(\C(=O)N[C@@H]1C(=O)N2C(C(=O)O)=C(Sc3ncc([N+](=O)[O-])s3)CC[C@H]12)c1csc(N)n1 | ≤ 0.5

tested on: Staphylococcus epidermidis; assay: Antibacterial activity against aerobic Staphylococcus epidermidis 222; assay type: functional; details: not given; how it was run: as §2

SMILES | MIC [µg/mL]
CO/N=C(\C(=O)N[C@@H]1C(=O)N2C(C(=O)O)=C(Sc3ncc([N+](=O)[O-])s3)CC[C@H]12)c1csc(N)n1 | 0.5 (≈ 0.951 µM)

tested on: Streptococcus pneumoniae; assay: Antibacterial activity against aerobic Streptococcus pneumoniae PARK; assay type: functional; details: not given; how it was run: as §2

SMILES | MIC [ng/mL]
CO/N=C(\C(=O)N[C@@H]1C(=O)N2C(C(=O)O)=C(Sc3ncc([N+](=O)[O-])s3)CC[C@H]12)c1csc(N)n1 | 8 (≈ 0.0152 µM)

tested on: Staphylococcus aureus; assay: Antibacterial activity against aerobic Staphylococcus aureus X1.1 strain; assay type: functional; details: not given; how it was run: as §2

SMILES | MIC [µg/mL]
CO/N=C(\C(=O)N[C@@H]1C(=O)N2C(C(=O)O)=C(Sc3ncc([N+](=O)[O-])s3)CC[C@H]12)c1csc(N)n1 | 0.125 (≈ 0.238 µM)
